The values below come from ChEMBL document CHEMBL1152452, “Modifications incorporated in CpG motifs of oligodeoxynucleotides lead to antagonist activity of toll-like receptors 7 and 9” (2009).

Molecules are shown by their SMILES. The source made the active and inactive calls. The rule behind the calls is not given here.

Test [1] concerns Mus musculus. The test is described as follows: Immunostimulatory activity in C57BL/6 mouse assessed as inhibition of TLR3 agonist-induced IP10 production in serum at 10 mg/kg, sc administered 24 hrs prior to TLR3 agonist challenge measured after 2 hrs by Luminex multiplex assay.
Test [2] concerns Mus musculus. The test is described as follows: Immunostimulatory activity in C57BL/6 mouse assessed as inhibition of TLR3 agonist-induced TNFalpha production in serum at 10 mg/kg, sc administered 24 hrs prior to TLR3 agonist challenge measured after 2 hrs by Luminex multiplex assay.
For test [3], the system named is Mus musculus. The test is described as follows: Immunostimulatory activity in C57BL/6 mouse assessed as inhibition of TLR3 agonist-induced MCP1 production in serum at 10 mg/kg, sc administered 24 hrs prior to TLR3 agonist challenge measured after 2 hrs by Luminex multiplex assay.
For test [4], the system named is Mus musculus. Nature of the test: Immunostimulatory activity in C57BL/6 mouse assessed as inhibition of TLR7 agonist-induced KC production in serum at 5 mg/kg, sc administered 24 hrs prior to TLR7 agonist challenge measured after 2 hrs by Luminex multiplex assay. Format: functional. The conditions noted are these: C57BL/6, sc, route subcutaneous.
In test [5] the test system is Mus musculus. The test is described as follows: Immunostimulatory activity in C57BL/6 mouse assessed as inhibition of TLR7 agonist-induced IL10 production in serum at 5 mg/kg, sc administered 24 hrs prior to TLR7 agonist challenge measured after 2 hrs by Luminex multiplex assay. Type of test: functional. The following applies: C57BL/6, sc, route subcutaneous.
Test [6] concerns Mus musculus. The test is described as follows: Immunostimulatory activity in C57BL/6 mouse assessed as inhibition of TLR3 agonist-induced KC production in serum at 10 mg/kg, sc administered 24 hrs prior to TLR3 agonist challenge measured after 2 hrs by Luminex multiplex assay.
In test [7] the test system is Mus musculus. The test is described as follows: Immunostimulatory activity in C57BL/6 mouse assessed as inhibition of LPS-induced IL10 production in serum at 10 mg/kg, sc administered 24 hrs prior to LPS challenge measured after 2 hrs by Luminex multiplex assay.
The subject of test [8] is Mus musculus. Nature of the test: Immunostimulatory activity in C57BL/6 mouse assessed as inhibition of 1 mg/kg 5'-CTATCTGACGTTCTCTGT-3'-induced IL12 production in serum at 10 mg/kg, sc administered 24 hrs prior to 5'-CTATCTGACGTTCTCTGT-3' challenge measured after 2 hrs by sandwich ELISA. Type of test: functional. The method in brief: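 C57BL/6 mice received 10 mg/kg ODN sc in the right flank. After 24 h, the CpG TLR9 agonist ODN was given sc in the left flank at 0.25, 0.5 or 1 mg/kg. Serum IL-12 was measured by ELISA 2 h after challenge. Naive mice served as reference. Representative of two experiments.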

In test [9] the test system is Mus musculus. The test is described as follows: Immunostimulatory activity in C57BL/6 mouse assessed as inhibition of 5'-CTATCTGACGTTCTCTGT-3'-induced MIG production in serum at 5 mg/kg, sc administered 24 hrs prior to 5'-CTATCTGACGTTCTCTGT-3' challenge measured after 2 hrs by Luminex multiplex assay. Type of test: functional. The conditions noted are these: C57BL/6, sc, route subcutaneous.

Test [10] relates to Mus musculus. Nature of the test: Immunostimulatory activity in C57BL/6 mouse assessed as inhibition of 5'-CTATCTGACGTTCTCTGT-3'-induced IL12 production in serum at 10 mg/kg, sc administered 48 hrs prior to 5'-CTATCTGACGTTCTCTGT-3' challenge measured after 2 hrs by sandwich ELISA. Format: functional. The conditions noted are these: C57BL/6, sc, route subcutaneous. The method in brief:
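C57BL/6 mice received 10 mg/kg ODN sc in the right flank. The TLR9 agonist ODN was then given at 0.5 mg/kg sc in the left flank 24, 48 or 72 h later. Serum IL-12 was measured by ELISA 2 h after challenge. Naive serum served as reference. Representative of three experiments.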

Test [11] deals with Mus musculus. Nature of the test: Immunostimulatory activity in C57BL/6 mouse assessed as inhibition of LPS-induced MIP1a production in serum at 10 mg/kg, sc administered 24 hrs prior to LPS challenge measured after 2 hrs by Luminex multiplex assay.
The test system of test [12] is Mus musculus. Nature of the test: Immunostimulatory activity in C57BL/6 mouse assessed as inhibition of LPS-induced IP10 production in serum at 10 mg/kg, sc administered 24 hrs prior to LPS challenge measured after 2 hrs by Luminex multiplex assay.
The test system of test [13] is Mus musculus. The test is described as follows: Immunostimulatory activity in C57BL/6 mouse assessed as inhibition of LPS-induced IL12 production in serum at 10 mg/kg, sc administered 24 hrs prior to LPS challenge measured after 2 hrs by Luminex multiplex assay.
The subject of test [14] is Mus musculus. Nature of the test: Immunostimulatory activity in sc dosed C57BL/6 mouse assessed as inhibition of 5'-CTATCTGACGTTCTCTGT-3'-induced IL12 production in serum administered 24 hrs prior to 5'-CTATCTGACGTTCTCTGT-3' challenge measured after 2 hrs by sandwich ELISA. Format: functional, organism-based. The method in brief:
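Test ODN was given sc in the right flank of C57BL/6 mice at 2, 5 or 10 mg/kg. After 24 h (or 24, 48 or 72 h in the duration study), the agonist ODN was given sc in the left flank at 0.25, 0.5 or 1 mg/kg (0.5 mg/kg by default). Serum was taken 2 h later by retro-orbital bleed, and IL-12 was measured by sandwich ELISA.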

Test [15] deals with Mus musculus. Nature of the test: Immunostimulatory activity in C57BL/6 mouse assessed as inhibition of 5'-CTATCTGACGTTCTCTGT-3'-induced MIP1a production in serum at 5 mg/kg, sc administered 24 hrs prior to 5'-CTATCTGACGTTCTCTGT-3' challenge measured after 2 hrs by Luminex multiplex assay. The following applies: C57BL/6, sc, route subcutaneous. Format: functional.
Test [16] has as its system Mus musculus. Nature of the test: Immunostimulatory activity in C57BL/6 mouse assessed as inhibition of 5'-CTATCTGACGTTCTCTGT-3'-induced TNFalpha production in serum at 5 mg/kg, sc administered 24 hrs prior to 5'-CTATCTGACGTTCTCTGT-3' challenge measured after 2 hrs by Luminex multiplex assay. Type of test: functional. The following applies: C57BL/6, sc, route subcutaneous.

Test [17] relates to Mus musculus. Nature of the test: Immunostimulatory activity in C57BL/6 mouse assessed as inhibition of TLR3 agonist-induced IL12 production in serum at 10 mg/kg, sc administered 24 hrs prior to TLR3 agonist challenge measured after 2 hrs by Luminex multiplex assay.
Test [18] concerns Mus musculus. Nature of the test: Immunostimulatory activity in C57BL/6 mouse assessed as inhibition of TLR3 agonist-induced MIP1a production in serum at 10 mg/kg, sc administered 24 hrs prior to TLR3 agonist challenge measured after 2 hrs by Luminex multiplex assay.
Test [19] has as its system Mus musculus. Nature of the test: Immunostimulatory activity in C57BL/6 mouse assessed as inhibition of 5'-CTATCTGACGTTCTCTGT-3'-induced IL6 production in serum at 5 mg/kg, sc administered 24 hrs prior to 5'-CTATCTGACGTTCTCTGT-3' challenge measured after 2 hrs by Luminex multiplex assay. The following applies: C57BL/6, sc, route subcutaneous. Format: functional.

As for `COC1[C@H](n2cnc3c(=O)[nH]c(N)nc32)O[C@H](COP(=O)(S)O[C@H]2C[C@H](n3cc(C)c(N)nc3=O)O[C@@H]2COP(=O)(S)O[C@H]2C[C@H](n3cnc4c(N)ncnc43)O[C@@H]2COP(=O)(S)O[C@H]2C[C@H](n3cnc4c(=O)[nH]c(N)nc43)O[C@@H]2COP(=O)(S)O[C@H]2C[C@H](n3cc(C)c(=O)[nH]c3=O)O[C@@H]2COP(=O)(S)O[C@H]2C[C@H](n3ccc(N)nc3=O)O[C@@H]2COP(=O)(S)O[C@H]2C[C@H](n3cc(C)c(=O)[nH]c3=O)O[C@@H]2COP(=O)(S)O[C@H]2C[C@H](n3cnc4c(N)ncnc43)O[C@@H]2COP(=O)(S)O[C@H]2C[C@H](n3cc(C)c(=O)[nH]c3=O)O[C@@H]2COP(=O)(S)O[C@H]2C[C@H](n3ccc(N)nc3=O)O[C@@H]2CO)[C@H]1OP(=O)(S)OC[C@H]1O[C@@H](n2cc(C)c(=O)[nH]c2=O)C[C@@H]1OP(=O)(S)OC[C@H]1O[C@@H](n2cc(C)c(=O)[nH]c2=O)C[C@@H]1OP(=O)(S)OC[C@H]1O[C@@H](n2ccc(N)nc2=O)C[C@@H]1OP(=O)(S)OC[C@H]1O[C@@H](n2cc(C)c(=O)[nH]c2=O)C[C@@H]1OP(=O)(S)OC[C@H]1O[C@@H](n2ccc(N)nc2=O)C[C@@H]1OP(=O)(S)OC[C@H]1O[C@@H](n2cc(C)c(=O)[nH]c2=O)C[C@@H]1OP(=O)(S)OC[C@H]1O[C@@H](n2cnc3c(=O)[nH]c(N)nc32)C[C@@H]1OP(=O)(S)OC[C@H]1O[C@@H](n2cc(C)c(=O)[nH]c2=O)C[C@@H]1O` (some centres undefined), the result in test [1], in [2], in test [3], in test [6], in test [7] and in test [11] was inactive. Moreover, the outcome in [12], in test [13], in [17] and in [18] was inactive. For the same compound, the inhibition in vivo at 5 mg/kg in test [4], in [5], in [9], in test [15], in [16] and in test [19] was 50% throughout. Further, in test [8], the “inhibition (INH)” value is 46%. Also, in test [10], the inhibition in vivo at 10 mg/kg was 57%. Further, the Activity entry in [14] is “Dose-dependent effect”.
